Most compounds without a hit are left out; they make up all but 9.6% or so of the library.
BaF3 parental: parental Ba/F3 cell viability inhibition, counter-screen for JAK2V617F inhibitor project, murine pro-B, CellTiter-Glo luminescence; AID 1486, 2009; inhibition, % at 5.6 µM; 220,000 compounds, 1.1% hits; CellTiter-Glo ATP luminescence;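 active = inhibition above a per-campaign cutoff, the mean inhibition of all tested compounds plus 3 SD, cut at about 27% in these data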;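 also: 0% = DMSO wells and 100% = JAK Inhibitor I control wells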
MT stabilizer: microtubule stabilizers in HeLa cells, primary screen, imaging, high-content imaging; HeLa tubulin immunostaining HCS, 24 h; share of cells brighter than vehicle mean+2SD; % tubulin-high responders, % at 10 µM; 200,000 compounds, 0.83% hits; AID 2205, 2009;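 active = plate Z-score above 3 for both tubulin-high and condensed-nucleus cell shares, with cell loss under 80%, at 10 µM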;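 also: anti alpha tubulin signal scored within the nucleus-defined area of each cell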
APP 5UTR inh: inhibitors of APP translation via 5'UTR reporter, primary screen, APP 5'UTR luciferase, SH-SY5Y cells; 190,000 compounds, 0.82% hits; inhibition, % at 2 µM; SH-SY5Y APP 5'UTR-luciferase reporter, luminescence; AID 1285, 2008;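 active = inhibition above a set limit, derived from the sample mean plus 3 SD, cut at about 45% in these data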
L major viab: Leishmania major promastigote growth inhibition, primary screen; Leishmania major promastigotes, resazurin fluorescence viability; inhibition, % at 10 µM; 200,000 compounds, 9% hits; AID 1063, 2008; in the data active = inhibition above about 50%;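 also: promastigotes grown with compound for 44 hours at 28 °C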
bCat nuc transl: modulators of beta-catenin nuclear translocation, primary screen, imaging, HeLa cells, immunofluorescence, high-content. nuclear translocation activity, % at 5 µM. 190,000 compounds, 0.3% hits. AID 1665, 2009;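 active = nuclear translocation activity above 50% at 5 µM, with a well cell count of 50 or more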;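 also: per-cell ratio of nuclear to cytoplasmic median beta-catenin stain intensity; plate controls were DMSO negative control for no effect and GSK-3 inhibitor IX positive control for full effect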
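Test system: human HeLa cells, native beta-catenin. Compound dosing: 5 µM primary single dose, 0.1% DMSO, 0.02–20 µM confirmation series. Incubation: compound exposure 24 h at 37°C. Detection: beta-catenin immunostaining with DAPI counterstain, 20x imaging, 6 fields/well. Read-out basis: Nuclear/cytoplasmic beta-catenin signal ratio, % activation.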
Ba/F3 V617F tox: reduced viability of JAK2V617F-dependent Ba/F3 cells, primary screen, JAK2V617F inhibitor project, cell-based, Ba/F3 EpoR-JAK2V617F, luminescence; 220,000 compounds, 1.1% hits; ATP luminescence; inhibition, % at 5.6 µM;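 active = inhibition above the campaign mean plus 3 SD over all tested compounds, cut at about 24% in these data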;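 also: cytokine-independent growth of Ba/F3 cells driven by EpoR plus mutant JAK2; 0% = DMSO-treated cells and 100% = JAK inhibitor I control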
* = called active by the depositor; . = no result given.

SMILES	BaF3 parental	MT stabilizer	APP 5UTR inh	L major viab	bCat nuc transl	Ba/F3 V617F tox
COc1cc(/C=C2\SC(=Nc3cccnc3)NC2=O)cc(OC)c1OC	4	.	.	.	-2	-5
c1ccc(Cn2ncc3c(Nc4ccccc4)ncnc32)cc1	-4	.	-13	.	0	-2
CC(C)CCN1CCN(CC(c2ccccc2)c2ccccc2)CC1CCO (centres undefined)	10	2	-5	91*	0	2
Cc1ccc(NC(=S)/N=C(\N)Nc2nc(C)c3cc(C)c(C)cc3n2)cc1C	38*	2	8	18	0	15
COc1cccc(OCc2nnc(SCC(=O)NCc3ccco3)n2C)c1	1	3	3	-2	-2	2
C/C(Cc1ccccc1)=N\NC(=O)CNC(=O)c1ccccc1Br	0	3	11	62*	.	0
C=CCNC(=O)c1c(N)n(-c2cccc(S(N)(=O)=O)c2)c2nc3ccccc3nc12	6	2	18	84*	-4	1
Cc1ccc(NS(=O)(=O)c2cc(NC(=O)c3ccc4c(c3)NC(=O)CS4)ccc2C)c(C)c1	14	8	13	64*	0	10
COc1ccc(C(=O)N2CCC(N3CCN(c4ccccc4)CC3)CC2)cc1	3	1	.	91*	-15	-2
S=C1SCN(Cc2cccnc2)CN1Cc1cccnc1	51*	.	.	.	4	86*
COc1cccc(-c2nnc(Nc3nc4c(F)cccc4s3)o2)c1	2	3	-49	1	0	0
COCCCNC(=O)CCCn1c(=O)c2ccccc2n(CC(=O)Nc2c(C)cc(C)cc2C)c1=O	2	4	4	10	-2	-2
CCOC(=O)C1CCN(C(=O)c2ccc(Cl)c(S(=O)(=O)N3CCOCC3)c2)CC1	92*	2	0	-5	-8	-5
CCN(CC)S(=O)(=O)c1cccc(C(=O)OCC(=O)c2ccc3c(c2)OCCO3)c1	2	2	-6	-5	0	1
CC1=C(C(=O)OC(C)C)C(c2cccnc2)C2=C(CC(C)(C)CC2=O)N1 (centres undefined)	3	5	-5	92*	4	0
CCc1cccc(NC(=O)Cn2c(=O)oc3cc(S(=O)(=O)N4CCOCC4)ccc32)c1	13	1	-6	-6	.	2
c1ccc(CSCc2nc3ccccc3[nH]2)cc1	-1	3	-28	60*	-1	0
O=C(Oc1coc(CSc2nnc(NC(=O)c3cccs3)s2)cc1=O)c1ccccc1	0	7	-11	-4	-1	-2
CC(C)OC(=O)/C(=C\c1cccc2ccccc12)NC(=O)c1ccccc1	2	3	-1	91*	2	-4
O=C(Nn1cnnc1)c1cc2c(s1)CCCC2	3	3	6	-8	-2	-1
O=C(O)CSc1ccc(NC(=O)Nc2ccccc2F)cc1	5	.	.	.	1	8
CCOC(=O)c1c(NC(NC(=O)C(C)C)C(Cl)(Cl)Cl)sc2c1CCC2 (centres undefined)	12	3	-3	86*	-6	4
COc1ccc(N(CC(=O)NCc2ccc(C)cc2)S(=O)(=O)c2c(C)nn(C)c2C)cc1	5	5	2	1	0	0
CC(=O)Nc1ccc(C(=O)NNC(=O)c2cccs2)cc1	0	2	13	-4	2	-4
CC(C)(C)c1ccccc1OCCCCCn1ccnc1	10	3	-9	95*	4	3
SMILES	BaF3 parental	MT stabilizer	APP 5UTR inh	L major viab	bCat nuc transl	Ba/F3 V617F tox
O=C(CN1C(=O)NC2(CCCC2)C1=O)Nc1ccccc1F	4	3	0	-16	-4	2
COc1ccc(-n2nc3c(c2NC(=O)c2c(-c4ccccc4Cl)noc2C)CS(=O)(=O)C3)cc1	9	6	6	6	0	-4
CCCCOC(=O)C(C#N)c1nc2ccccc2nc1N1CCN(Cc2ccc3c(c2)OCO3)CC1 (centres undefined)	6	2	4	69*	-4	-2
O=C(O)c1cccc(Nc2nc(C(F)(F)F)nc3ccccc23)c1	2	3	-15	1	-1	-3
COc1ccc(-c2nn(C)c(=O)c3ccccc23)cc1NC(=O)Cn1nc(C)c2ccccc2c1=O	17	6	-8	100*	0	4
C/C(=N\NC(=S)Nc1ccc(F)cc1)c1ccc2c(c1)OCCO2	3	22*	-26	77*	.	-3
CCOc1ccc(N2C(=O)CN=C2Nc2ccccc2F)cc1	2	3	3	-5	-2	-3
COc1cc(/C=C/C(=O)Nc2nnc(CC(C)(C)C)s2)cc(OC)c1OC	-2	2	-11	4	0	-1
COCc1c(C(=O)OC)nnn1-c1ccc(C(F)(F)F)cc1[N+](=O)[O-]	1	4	-4	-4	-3	1
Cc1ccccc1OCC(=O)N/N=C/c1ccc([N+](=O)[O-])o1	7	7	-7	98*	5	2
NC(=O)c1ccccc1NC(=O)c1ccccc1S(=O)(=O)c1ccccc1[N+](=O)[O-]	5	4	1	65*	-3	1
Cn1c(=O)n(CCOc2ccc(Cl)cc2Cl)c2ccccc21	3	2	3	-1	.	0
Cc1nn(Cc2ccccc2)c2c1C(c1ccc(Cl)cc1)C(C#N)=C(N)O2 (centres undefined)	3	4	6	85*	1	3
COCCNC(=S)N(CCc1c(C)[nH]c2ccc(Cl)cc12)Cc1cccs1	4	3	-19	53*	-2	0
C=C(C)CNC(=S)N/N=C/c1c(F)cccc1F	9	5	0	3	2	4
O=c1c2ccccc2[nH]c(=S)n1CCC1=CCCCC1	5	3	.	13	0	1
CCc1cc(CNC(=O)CC2C(=O)NCCN2Cc2cccc(OC)c2)on1 (centres undefined)	2	4	1	-2	1	-1
COc1nnc(-c2ccc(N3CCCCC3)c(N)c2)c2ccccc12	46*	2	-18	30	.	37*
Cc1ccc(N=c2c([N+](=O)[O-])nn(-c3ccc4c(c3)OCCO4)n2O)cc1F	8	6	19	23	-2	2
CC(=O)c1ccc(N=c2scc(C)n2C(C)C)cc1	4	1	-1	8	-1	-1

Assay outcomes from PubChem BioAssay.
